Experimental data: ChEMBL document CHEMBL1151806, “Indolizidine, antiinfective and antiparasitic compounds from Prosopis glandulosa var. glandulosa” (J Nat Prod, 2009)
Values after ≈ are worked out from the molar mass of the structure shown. Active and inactive are the calls of the source. No cut-off for these calls is given here.

Columns and labels:
[1] = test system: Mycobacterium intracellulare; experiment: Antimicrobial activity against Mycobacterium intracellular ATCC 23068 by alamar blue assay in presence of 5% human serum; assay type: functional, organism-based
Staphylococcus aureus [2] = experiment: Antimicrobial activity against methicillin-resistant Staphylococcus aureus ATCC 43300 by NCCLS method in presence of 5% human serum; assay type: functional, organism-based
Cryptococcus neoformans [3] = experiment: Antimicrobial activity against Cryptococcus neoformans ATCC 90113 by NCCLS method in presence of 5% human serum; assay type: functional, organism-based
Staphylococcus aureus [4] = experiment: Antimicrobial activity against methicillin-resistant Staphylococcus aureus ATCC 43300 by NCCLS method; assay type: functional, organism-based
Outline: (§1)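 Samples serially diluted in 20% DMSO/saline, tested in duplicate. Inocula set by OD630: C. albicans RPMI pH 4.5, 1·10^4 CFU/mL; C. neoformans Sabouraud dextrose, 1·10^5; MRSA cation-adjusted Mueller-Hinton pH 7.3, 5·10^5; M. intracellulare 7H9/OADC + 5% Alamar Blue pH 7.3, 2·10^6; A. fumigatus RPMI pH 7.3 + 5% Alamar Blue, 3·10^4.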

Candida albicans [5] = experiment: Antimicrobial activity against Candida albicans ATCC 90028 by NCCLS method; assay type: functional, organism-based; outline: as §1
[6] = test system: Mycobacterium intracellulare; experiment: Antimicrobial activity against Mycobacterium intracellular ATCC 23068 by alamar blue assay; assay type: functional, organism-based
Outline: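 Samples serially diluted in 20% DMSO/saline, tested in duplicate. Inocula set by OD630: C. albicans RPMI pH 4.5, 1·10^4 CFU/mL; C. neoformans Sabouraud dextrose, 1·10^5; MRSA cation-adjusted Mueller-Hinton pH 7.3, 5·10^5; M. intracellulare 7H9/OADC + 5% Alamar Blue pH 7.3, 2·10^6; A. fumigatus RPMI pH 7.3 + 5% Alamar Blue, 3·10^4. Read at 630 nm or 544ex/590em before and after incubation.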

Candida albicans [7] = experiment: Antimicrobial activity against Candida albicans ATCC 90028 by NCCLS method in presence of 5% human serum; assay type: functional, organism-based
Aspergillus fumigatus [8] = experiment: Antimicrobial activity against Aspergillus fumigatus ATCC 90906 by alamar blue assay in presence of 5% human serum; assay type: functional, organism-based
Aspergillus fumigatus [9] = experiment: Antimicrobial activity against Aspergillus fumigatus ATCC 90906 by alamar blue assay; assay type: functional, organism-based; outline: as §1
Cryptococcus neoformans [10] = experiment: Antimicrobial activity against Cryptococcus neoformans ATCC 90113 by NCCLS method; assay type: functional, organism-based; outline: as §1
[11] = Selectivity index, IC50 for african green monkey (Cercopithecus aethiops) Vero cells to IC50 for chloroquine-sensitive Plasmodium falciparum D6; assay type: functional
Outline: (§2)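 Selectivity index = IC50 against VERO cells divided by IC50 against P. falciparum (D6 or W2, respectively), each from the corresponding in-house assay.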

[12] = Selectivity index, IC50 for african green monkey (Cercopithecus aethiops) Vero cells to IC50 for […]; assay type: functional; outline: as §2
Plasmodium falciparum [13] = experiment: Antimalarial activity after 72 hrs against […] Plasmodium falciparum D6 by pLDH activity; assay type: functional, organism-based; details: D6, 72 h
Outline: (§3)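 P. falciparum-infected red cells (2% parasitemia, 2% hematocrit) in RPMI-1640 with 10% human serum and 60 μg/mL amikacin, exposed to serial sample concentrations. Gassed with 90% N2/5% O2/5% CO2, incubated 37 °C for 72 h. Parasite LDH activity read colorimetrically with Malstat reagent.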

Vero [14] = experiment: Cytotoxicity against african green monkey Vero cells at 4760 ng/mL; assay type: cell-based, Chlorocebus sabaeus
Leishmania donovani = experiment: Antileishmanial activity against Leishmania donovani promastigotes after 48 hrs by alamar blue assay; assay type: functional, organism-based
Vero [15] = experiment: Cytotoxicity against african green monkey Vero cells; assay type: cell-based; details: Chlorocebus sabaeus
Outline: (§4)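 Cells seeded at 25,000/well, incubated 24 h, then exposed to samples for 48 h. Viable cells measured by Neutral Red uptake. IC50 from logarithmic plots of growth inhibition vs concentration. Doxorubicin positive control, DMSO vehicle control.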

BT-549 = experiment: Cytotoxicity against human BT549 cells after 48 hrs by neutral red assay; assay type: functional, cell-based; details: BT-549, 48 h; outline: as §4
Plasmodium falciparum [16] = experiment: Antimalarial activity after 72 hrs against chloroquine-resistant Plasmodium falciparum W2 by pLDH activity; assay type: functional, organism-based; details: W2, 72 h; outline: as §3
KB = experiment: Cytotoxicity against human KB cells after 48 hrs by neutral red assay; assay type: functional, cell-based; outline: as §4
SK-OV-3 = experiment: Cytotoxicity against human SKOV3 cells after 48 hrs by neutral red assay; assay type: functional, cell-based; details: SK-OV-3, 48 h; outline: as §4
Vero [17] = experiment: Cytotoxicity against african green monkey Vero cells after 48 hrs by neutral red assay; assay type: cell-based, Chlorocebus sabaeus; details: Chlorocebus sabaeus, Vero, 48 h; read-out: IC50; outline: as §4
SK-MEL = experiment: Cytotoxicity against human SK-MEL cells after 48 hrs by neutral red assay; assay type: functional, cell-based; outline: as §4
LLC-PK1 = experiment: Cytotoxicity against pig LLC-PK1 cells after 48 hrs by neutral red assay; assay type: cell-based, Sus scrofa; details: Sus scrofa, LLC-PK1, 48 h; read-out: IC50; outline: as §4
[18] = Aspergillus fumigatus, ATCC 90906
[19] = Aspergillus fumigatus, ATCC 90906, read-out: IC50
[20] = Candida albicans, ATCC 90028, read-out: IC50

Structure (SMILES)	Activity [1]	Activity (Staphylococcus aureus [2])	Activity (Cryptococcus neoformans [3])	MFC (Candida albicans [5])	MBC [6]	MIC [6]	Activity (Candida albicans [7])	Activity (Aspergillus fumigatus [8])	IC50 (Staphylococcus aureus [4])	IC50 (Cryptococcus neoformans [10])	IC50 [6]	Ratio IC50 [11]	Ratio IC50 [12]	IC50 (Plasmodium falciparum [13])	IC50 (Vero [14])	IC90 (Leishmania donovani)	IC50 (Vero [17])	IC50 (Leishmania donovani)	further results
C[C@H]1N[C@@H](CCCCCCCCCCC2=C[C@@H](CCCCCCCCCC[C@@H]3CC[C@H](O)[C@@H](C)N3)[C@@H]3CCCN3C2)CC[C@H]1O	Active	Active	Active	inactive	inactive	inactive	Active	Active											MBC (Staphylococcus aureus [4]): inactive; MIC (Candida albicans [5]): inactive; MFC (Aspergillus fumigatus [9]): inactive
C[C@@H]1N[C@H](CCCCCCCCCCC2=C[C@@H](CCCCCCCCCC[C@@H]3CC[C@@H](O)[C@H](C)N3)[C@@H]3CCCN3C2)CC[C@H]1O.Cl.Cl						20 µg/mL			3 µg/mL	2 µg/mL	9.5 µg/mL	>7.9	>8.5	0.6 µg/mL	Non-toxic	7 µg/mL			IC50 (Candida albicans [5]): Not Active; IC50 (Aspergillus fumigatus [9]): Not Active
C[C@H]1N[C@@H](CCCCCCCCCCC2=C[C@@H](CCCCCCCCCC[C@@H]3CC[C@H](O)[C@@H](C)N3)[C@@H]3CCCN3C2)CC[C@H]1O [ISOPROSOPILOSINE]									1 µg/mL (≈ 1.59 µM)	0.4 µg/mL (≈ 0.635 µM)	1.5 µg/mL (≈ 2.38 µM)	22	12	0.083 µg/mL (≈ 0.132 µM)			1.8 µg/mL (≈ 2.86 µM)	0.26 µg/mL (≈ 0.413 µM)	MIC (Staphylococcus aureus [4]): 2.5 µg/mL (≈ 3.97 µM); IC50 (Vero [15]): 1.8 µg/mL (≈ 2.86 µM); IC50 (Candida albicans [5]): Not Active; MFC (Cryptococcus neoformans [10]): 0.63 µg/mL (≈ 1 µM); MIC (Cryptococcus neoformans [10]): 0.63 µg/mL (≈ 1 µM); IC50 (BT-549): 2.5 µg/mL (≈ 3.97 µM); IC50 (Plasmodium falciparum [16]): 0.15 µg/mL (≈ 0.238 µM); IC50 (KB): 2.2 µg/mL (≈ 3.49 µM); IC50 (SK-OV-3): < 1.1 µg/mL; IC50 (SK-MEL): < 1.1 µg/mL; MFC (Aspergillus fumigatus [9]; [18]): 2.5 µg/mL (≈ 3.97 µM); MIC (Aspergillus fumigatus [9]; [18]): 0.16 µg/mL (≈ 0.254 µM); IC50 (Aspergillus fumigatus [9]; [19]): 0.1 µg/mL (≈ 0.159 µM)
COc1cccc2c1C(=O)c1c(O)c3c(c(O)c1C2=O)C[C@@](O)(C(=O)CO)C[C@@H]3O[C@H]1C[C@H](N)[C@H](O)[C@H](C)O1 [DOXORUBICIN]																	3.2 µg/mL (≈ 5.89 µM)		IC50 (LLC-PK1): < 0.55 µg/mL; IC50 (BT-549): < 0.55 µg/mL; IC50 (KB): < 0.55 µg/mL; IC50 (SK-OV-3): < 0.55 µg/mL; IC50 (SK-MEL): < 0.55 µg/mL
N=C(N)c1ccc(OCCCCCOc2ccc(C(=N)N)cc2)cc1 [PENTAMIDINE]																2 µg/mL (≈ 5.87 µM)		0.5 µg/mL (≈ 1.47 µM)	
C[C@@H]1N[C@H](CCCCCCCCCCc2cc(CCCCCCCCCC[C@@H]3CC[C@@H](O)[C@H](C)N3)c3[n+](c2)CCC3)CC[C@H]1O.[Cl-] [PROSOPILOSIDINE DIHYDROCHLORIDE]	Active	Active	Active	inactive	inactive	10 µg/mL	Active	Active	1.5 µg/mL	1.5 µg/mL	3.5 µg/mL	>11.1	>17.6	0.43 µg/mL	Non-toxic	8 µg/mL		2.8 µg/mL	MIC (Staphylococcus aureus [4]): 2.5 µg/mL; MIC (Candida albicans [5]; Candida albicans, ATCC 90028): 20 µg/mL; IC50 (Candida albicans [5]; [20]): 15 µg/mL; MFC (Cryptococcus neoformans [10]): 2.5 µg/mL; MIC (Cryptococcus neoformans [10]): 2.5 µg/mL; IC50 (Aspergillus fumigatus [9]): Not Active; MFC (Aspergillus fumigatus [9]): inactive; MIC (Aspergillus fumigatus [9]): inactive
C[C@@H]1N[C@H](CCCCCCCCCCC2=C[C@@H](CCCCCCCCCC[C@@H]3CC[C@@H](O)[C@H](C)N3)[C@@H]3CCCN3C2)CC[C@H]1O	Active	Active	Active	inactive	inactive		Active	Active											MIC (Candida albicans [5]): inactive; MFC (Aspergillus fumigatus [9]): inactive; MIC (Aspergillus fumigatus [9]): inactive
C[C@@H]1CC[C@H]2[C@@H](C)C(=O)O[C@@H]3O[C@@]4(C)CC[C@@H]1[C@]32OO4 [ARTEMISININ]														0.016 µg/mL (≈ 0.0567 µM)	Non-toxic		> 4.76 µg/mL		IC50 (LLC-PK1): 0.6 µg/mL (≈ 2.13 µM)
C[C@H]1N[C@@H](CCCCCCCCCCC2=C[C@@H](CCCCCCCCCC[C@@H]3CC[C@H](O)[C@@H](C)N3)[C@@H]3CCCN3C2)CC[C@H]1O.Cl.Cl									3 µg/mL	0.85 µg/mL	10 µg/mL	>12.5	>16.4	0.38 µg/mL	Non-toxic	1.2 µg/mL		0.7 µg/mL	IC50 (Candida albicans [5]; [20]): 7.5 µg/mL; MFC (Cryptococcus neoformans [10]): 2.5 µg/mL; MIC (Cryptococcus neoformans [10]): 1.25 µg/mL; IC50 (Plasmodium falciparum [16]): 0.29 µg/mL; IC50 (Aspergillus fumigatus [9]; [19]): 6.5 µg/mL
O=C(O)c1cn(C2CC2)c2cc(N3CCNCC3)c(F)cc2c1=O [CIPROFLOXACIN]					inactive	0.63 µg/mL (≈ 1.9 µM)													MBC (Staphylococcus aureus [4]): inactive; MIC (Staphylococcus aureus [4]): 0.3 µg/mL (≈ 0.905 µM)
CCN(CC)CCCC(C)Nc1ccnc2cc(Cl)ccc12 (centres undefined) [CHLOROQUINE]															Non-toxic				
C[C@H]1N[C@@H](CCCCCCCCCCC2=C[C@@H](CCCCCCCCCC[C@H]3CC[C@@H](O)[C@@H](C)N3)[C@@H]3CCCN3C2)CC[C@H]1O [JULIPROSOPINE]	Active	Active	Active	inactive			Active	Active	3.5 µg/mL (≈ 5.56 µM)	1.5 µg/mL (≈ 2.38 µM)	6 µg/mL (≈ 9.52 µM)	23	13	0.22 µg/mL (≈ 0.349 µM)			5 µg/mL (≈ 7.94 µM)	0.75 µg/mL (≈ 1.19 µM)	MBC (Staphylococcus aureus [4]): inactive; IC50 (Vero [15]): 5 µg/mL (≈ 7.94 µM); IC50 (Candida albicans [5]): Not Active; MIC (Candida albicans [5]): inactive; IC50 (Plasmodium falciparum [16]): 0.38 µg/mL (≈ 0.603 µM); IC50 (KB): 6.2 µg/mL (≈ 9.84 µM); IC50 (SK-OV-3): 4.7 µg/mL (≈ 7.46 µM); IC50 (SK-MEL): 2.4 µg/mL (≈ 3.81 µM); MFC (Aspergillus fumigatus [9]; [18]): 1.25 µg/mL (≈ 1.98 µM); MIC (Aspergillus fumigatus [9]; [18]): 1.25 µg/mL (≈ 1.98 µM); IC50 (Aspergillus fumigatus [9]; [19]): 0.9 µg/mL (≈ 1.43 µM)
